Tests used:
Ileum [1] = assay: Antispasmodic activity in guinea pig ileum assessed as inhibition of acetylcholine-induced smooth muscle contraction; format: functional, Cavia porcellus
Outline: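 Ileum from male albino guinea pigs (300-450 g) in Krebs-Henseleit solution, 1 g tension, 10 mL bath, 38.5 °C, 95% O2/5% CO2. After 0.5 h equilibration, checked with 3 µM ACh three times. Samples (10, 30, 100 µM) added noncumulatively 20 min before 3 µM ACh. Contraction recorded isotonically, expressed as % of untreated ACh height. IC50 calculated. Mean ± SEM, 4-5 animals. DMSO <1% final.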

Ileum [2] = assay: Antispasmodic activity in guinea pig ileum assessed as inhibition of electrically-induced smooth muscle contraction; format: functional, Cavia porcellus
Outline: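 Male albino guinea-pig ileum (300-450 g) held under 1 g tension in Krebs-Henseleit at 38.5 °C, gassed 95% O2/5% CO2. Transmural stimulation through platinum ring electrodes: supramaximal 38.6 V, 0.2 Hz, 0.3 ms square pulses. Once twitch was stable, compounds added cumulatively at 10, 30, 100 µM. Isotonic recording, contraction as % of control. IC50 calculated. Mean ± SEM from 4-5 animals. DMSO vehicle <1% final.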

Compound | IC50 (Ileum [1]) | IC50 (Ileum [2])
COc1cccc2c1cc([N+](=O)[O-])c1c(C(=O)O)cc3c(c12)OCO3 [ARISTOLOCHIC ACID] | > 100 µM | 64 µM
COc1cc(C[C@H]2CO[C@@H](O)[C@@H]2Cc2ccc3c(c2)OCO3)ccc1O | 39.5 µM | 52.8 µM
COc1ccc(CCN(C)CCCC(C#N)(c2ccc(OC)c(OC)c2)C(C)C)cc1OC (centres undefined) [VERAPAMIL] | 0.28 µM | 0.25 µM
C=C1C[C@@]23CC[C@H]4[C@@](C)(CCC[C@]4(C)C(=O)O)[C@@H]2CCC1C3 | 25.4 µM | 28.2 µM
CC1(C)CCC[C@]2(C)[C@@H]1CC[C@@]13C[C@H](CC[C@H]12)[C@@](O)(CO)C3 | > 100 µM | > 100 µM
COc1cc2c(cc1C)C(=O)CCC2C (single isomer, unassigned; (+)) | 89.8 µM | > 100 µM

Continued, values first:

IC50 (Ileum [1]) | IC50 (Ileum [2]) | Compound
> 100 µM | 34.1 µM | CC1(C)CCC[C@]2(C)[C@@H]1CC[C@]13C=C(CO)[C@@H](CC[C@H]12)C3
> 100 µM | > 100 µM | CC1(C)CCC[C@]2(C)[C@@H]1CC[C@]13C=C(COC4OC[C@H](Cc5ccc6c(c5)OCO6)[C@H]4Cc4ccc5c(c4)OCO5)[C@@H](CC[C@H]12)C3 (some centres undefined)
23.6 µM | 51.6 µM | O[C@H]1OC[C@H](Cc2ccc3c(c2)OCO3)[C@H]1Cc1ccc2c(c1)OCO2
40.4 µM | > 100 µM | OC[C@H](Cc1ccc2c(c1)OCO2)[C@H](CO)Cc1ccc2c(c1)OCO2 [DIHYDROCUBEBIN]
27.3 µM | 69.8 µM | O=C1OC[C@H](Cc2ccc3c(c2)OCO3)[C@H]1Cc1ccc2c(c1)OCO2 [HINOKININ]
26.8 µM | 58.3 µM | COc1cc(C[C@H]2C(=O)OC[C@@H]2Cc2ccc3c(c2)OCO3)ccc1O

Source: ChEMBL document CHEMBL1155046, “Chemical constituents of Aristolochia constricta: antispasmodic effects of its constituents in guinea-pig ileum and isolation of a diterpeno-lignan hybrid” (2008)
